# Results taken from ChEMBL document CHEMBL4312006, “A novel chalcone derivative as Nrf2 activator attenuates learning and memory impairment in a scopolamine-induced mouse model” (Eur J Med Chem, 2020).
# Calls of active or inactive are those of the source. The rule behind the calls is not given here.
# What was measured:
# [1] = target: T1, Nuclear factor erythroid 2-related factor 2 (Mus musculus) (UniProt Q60795); assay: Activation of NRF2 in mouse BV2 cells upregulation of SOD1 protein expression incubated for 6 hrs by Western blot analysis; type: cell-based
# T1 sequence (whole entry): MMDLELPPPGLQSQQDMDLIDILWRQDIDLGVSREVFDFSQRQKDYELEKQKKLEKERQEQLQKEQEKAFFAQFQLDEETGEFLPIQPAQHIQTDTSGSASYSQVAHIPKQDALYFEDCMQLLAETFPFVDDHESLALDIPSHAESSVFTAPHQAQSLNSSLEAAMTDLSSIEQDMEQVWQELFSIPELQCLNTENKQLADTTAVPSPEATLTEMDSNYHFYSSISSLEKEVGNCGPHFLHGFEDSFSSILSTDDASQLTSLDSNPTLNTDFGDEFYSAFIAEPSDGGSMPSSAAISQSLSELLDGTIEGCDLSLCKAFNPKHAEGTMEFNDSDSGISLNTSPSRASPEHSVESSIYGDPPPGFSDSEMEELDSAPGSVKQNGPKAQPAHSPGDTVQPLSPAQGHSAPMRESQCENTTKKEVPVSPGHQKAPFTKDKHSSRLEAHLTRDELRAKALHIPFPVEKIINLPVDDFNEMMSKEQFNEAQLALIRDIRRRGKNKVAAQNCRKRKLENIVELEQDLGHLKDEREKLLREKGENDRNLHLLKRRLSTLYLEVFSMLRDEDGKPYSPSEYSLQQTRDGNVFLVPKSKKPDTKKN
# In short: (§1)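 BV-2 cells washed in ice-cold PBS and lysed on ice for 40 min in RIPA buffer with protease inhibitors. Nuclear fractions prepared separately. 10 μg protein run on SDS-PAGE and blotted to PVDF. Membranes blocked in 5% skim milk/TBST and probed overnight at 4 °C for Nrf2, HO-1, GCLM or SOD1. HRP secondary with ECL detection. Band densities normalised to Lamin B1 or β-actin.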
# Mus musculus [2] = assay: Cognition enhancing effect in C57BL/6 mouse model of scopolamine-induced amnesia assessed as increase in latency to enter dark room at 30 mg/kg, po administered for 5 days and measured on day 5 after 30 mins of scopolamine stimulation by passive avoidance test relative to control; type: functional
# In short: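 Male C57BL/6N mice given 30 mg/kg/day compound in saline orally for 5 days. Scopolamine 1 mg/kg i.p. given on day 4, 30 min before the acquisition trial. Step-through latency recorded in the passive avoidance test.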
# [3] = target: T1, Nuclear factor erythroid 2-related factor 2 (Mus musculus); assay: Activation of NRF2 in mouse BV2 cells assessed as increase in GCLM mRNA level at 0.1 to 10 uM incubated for 8 hrs by qRT-PCR analysis; type: cell-based
# In short: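 BV-2 microglia grown in RPMI 1640 with 10% FBS, 2.05 mM L-glutamine and penicillin-streptomycin at 37 °C, 5% CO2. Cells exposed to a range of compound concentrations for 8 h. Ho-1 or Gclm mRNA measured by qRT-PCR and expressed relative to untreated control. Means ± SEM, one-way ANOVA with Dunnett's test.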
# [4] = target: T1, Nuclear factor erythroid 2-related factor 2 (Mus musculus); assay: Activation of NRF2 in mouse BV2 cells assessed as increase in total NRF2 level at 0.1 to 10 uM incubated for 6 hrs by Western blot analysis; type: cell-based; in short: as §1
# Homo sapiens = species on record: Homo sapiens; assay: Inhibition of H2O2-stimulated ROS production in […] BV2 cells at 10 uM preincubated for 24 hrs followed by H2O2 stimulation for 20 mins by DCFH-DA dye based assay; type: functional, cell-based
# In short: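 BV-2 microglial cells pretreated with 10 μM compound for 24 h, then exposed to a series of H2O2 concentrations for 20 min. Intracellular ROS measured by DCFH-DA fluorescence. One-way ANOVA with Tukey's test.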
# BV-2 [5] = assay: Inhibition of H2O2-stimulated ROS accumulation in mouse BV2 cells preincubated for 24 hrs followed by H2O2 stimulation for 20 mins by DCFH-DA dye based fluorescence microscopy; type: functional, cell-based
# In short: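 BV-2 cells treated with a range of compound concentrations for 24 h at 37 °C. Loaded with 40 μM DCFH-DA for 40 min, then 300 μM H2O2 added for 20 min in the dark. Cells washed with PBS and DCF fluorescence imaged by digital microscopy.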
# CYP1A2 = target: T2, CYP1A2 (Homo sapiens, UniProt P05177); assay: Inhibition of CYP1A2 (unknown origin) assessed as remaining activity relative to control; type: ADME
# T2 sequence (P05177 whole entry): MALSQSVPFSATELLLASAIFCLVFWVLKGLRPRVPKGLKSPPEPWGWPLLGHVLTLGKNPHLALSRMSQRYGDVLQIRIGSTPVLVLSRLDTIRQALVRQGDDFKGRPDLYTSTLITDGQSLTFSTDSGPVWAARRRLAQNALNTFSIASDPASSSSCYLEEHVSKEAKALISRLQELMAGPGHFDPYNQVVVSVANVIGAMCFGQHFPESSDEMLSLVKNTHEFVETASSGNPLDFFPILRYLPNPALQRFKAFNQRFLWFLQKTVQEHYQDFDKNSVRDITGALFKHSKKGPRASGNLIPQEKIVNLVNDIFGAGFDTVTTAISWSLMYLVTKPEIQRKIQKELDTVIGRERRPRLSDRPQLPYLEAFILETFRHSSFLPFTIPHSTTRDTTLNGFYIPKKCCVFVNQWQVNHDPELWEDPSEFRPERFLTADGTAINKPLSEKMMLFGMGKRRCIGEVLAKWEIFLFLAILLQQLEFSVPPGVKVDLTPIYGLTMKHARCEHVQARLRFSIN
# Mus musculus [6] = assay: Cognition enhancing effect in C57BL/6 mouse model of scopolamine-induced amnesia assessed as increase in […] percentage at 30 mg/kg, po administered for 5 days and measured on day 5 after 30 mins of scopolamine stimulation by Y-maze test; type: functional, organism-based
# In short: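 Male C57BL/6N mice given 30 mg/kg/day compound in saline by gavage for 5 days. Scopolamine 2 mg/kg in saline given i.p. 30 min before testing on the last day. Mice handled daily for 7 days beforehand. Free exploration of a three-arm Y-maze for 10 min, with entries scored manually (all four paws). Alternation = consecutive entries into three different arms.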
# [7] = target: Keap1/Nrf2 (Homo sapiens) (UniProt Q16236+Q14145); assay: (§2) Activation of NRF2 in human U2OS cells co-expressing Keap1 (unknown origin) assessed as induction of NRF2 translocation to nucleus incubated for 6 hrs by beta-galactosidase based chemiluminescent assay; type: cell-based
# Keap1/Nrf2 (Homo sapiens), sequence (Q14145 whole entry, looked up): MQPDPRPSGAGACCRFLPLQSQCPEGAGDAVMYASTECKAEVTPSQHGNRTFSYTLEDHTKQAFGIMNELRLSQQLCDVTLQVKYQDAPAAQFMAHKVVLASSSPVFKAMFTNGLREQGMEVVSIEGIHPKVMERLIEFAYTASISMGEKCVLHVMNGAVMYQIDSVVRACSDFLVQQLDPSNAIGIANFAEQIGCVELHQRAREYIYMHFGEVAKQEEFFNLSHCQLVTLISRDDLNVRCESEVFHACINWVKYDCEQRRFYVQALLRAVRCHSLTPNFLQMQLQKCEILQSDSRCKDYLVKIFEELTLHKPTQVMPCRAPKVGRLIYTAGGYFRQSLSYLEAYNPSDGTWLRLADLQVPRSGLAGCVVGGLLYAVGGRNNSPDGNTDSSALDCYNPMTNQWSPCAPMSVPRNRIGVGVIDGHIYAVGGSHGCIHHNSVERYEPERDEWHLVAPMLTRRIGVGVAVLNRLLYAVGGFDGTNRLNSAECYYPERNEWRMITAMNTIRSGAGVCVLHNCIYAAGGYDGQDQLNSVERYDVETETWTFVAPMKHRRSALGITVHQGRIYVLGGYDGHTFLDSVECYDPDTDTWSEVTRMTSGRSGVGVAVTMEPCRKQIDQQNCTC
# Keap1/Nrf2 (Homo sapiens), sequence (Q16236 whole entry, looked up): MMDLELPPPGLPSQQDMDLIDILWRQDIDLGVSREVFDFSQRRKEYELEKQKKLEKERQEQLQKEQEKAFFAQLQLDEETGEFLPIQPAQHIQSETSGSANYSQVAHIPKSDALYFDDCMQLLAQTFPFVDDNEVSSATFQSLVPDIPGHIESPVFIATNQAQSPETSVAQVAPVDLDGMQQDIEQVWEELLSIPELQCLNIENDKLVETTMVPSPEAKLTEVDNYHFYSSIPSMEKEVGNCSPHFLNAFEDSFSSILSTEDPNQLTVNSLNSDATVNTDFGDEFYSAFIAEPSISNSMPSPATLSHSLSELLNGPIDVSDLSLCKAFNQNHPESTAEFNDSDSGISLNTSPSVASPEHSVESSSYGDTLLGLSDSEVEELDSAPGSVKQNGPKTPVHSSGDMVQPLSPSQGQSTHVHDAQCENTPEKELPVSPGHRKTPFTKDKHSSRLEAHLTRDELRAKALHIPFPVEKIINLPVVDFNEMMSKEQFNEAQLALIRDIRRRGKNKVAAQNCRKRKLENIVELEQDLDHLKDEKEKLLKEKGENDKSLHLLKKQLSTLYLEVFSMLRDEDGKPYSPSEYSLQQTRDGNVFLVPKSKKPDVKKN
# In short: (§3)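 PathHunter U2OS cells engineered to co-express enzyme donor-tagged NRF2 and nuclear-localized enzyme acceptor; Nrf2 nuclear translocation reconstitutes β-galactosidase. Cells in 96-well plates exposed to a range of compound concentrations for 6 h at room temperature (20–23 °C), then 1 h with detection reagent in the dark; chemiluminescence (RLU) read. EC50 from concentration-response curve, mean ± SEM, triplicate.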
# Keap1/Nrf2 = Keap1/Nrf2 (Homo sapiens, UniProt Q14145+Q16236); assay: as §2; type: cell-based; in short: as §3
# Keap1/Nrf2, sequence (Q16236 whole entry): as the sequence (Q16236 whole entry, looked up) above
# Keap1/Nrf2, sequence (Q14145 whole entry): as the sequence (Q14145 whole entry, looked up) above
# BV-2 [8] = assay: Cytotoxicity against mouse BV2 cells assessed as reduction in cell viability upto 10 uM incubated for 24 hrs by WST assay; type: cell-based; details: bv-2, 24 h
# In short: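 BV-2 cells incubated with compound concentrations up to 10 µM for 24 h at 37 °C. Ez-Cytox WST reagent added for 1 h and formazan absorbance read at 450 nm.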
# [9] = target: T1, Nuclear factor erythroid 2-related factor 2 (Mus musculus); assay: Activation of NRF2 in mouse BV2 cells assessed as increase in HO1 protein expression incubated for 12 hrs by Western blot analysis; type: cell-based; in short: as §1
structure (smiles),measurement,setting,value
CN1CCN(C(=O)COc2ccc(C(=O)/C=C/c3ccccc3C(F)(F)F)cc2)CC1.Cl,Activity,[1],Dose-dependent effect
same,activity,Mus musculus [2],>70%
same,Activity,[3],Active
same,Activity,[4],Active
same,inhibition,Homo sapiens,Active
same,inhibition,BV-2 [5],Dose-dependent effect
same,activity,CYP1A2,98.5%
same,Activity,Mus musculus [6],Active
same,Activity,[7],Dose-dependent effect
same,EC50,Keap1/Nrf2,630 nM
same,activity,BV-2 [8],Non-Toxic
same,Activity,[9],Dose-dependent effect
